Experimental data taken from ChEMBL document CHEMBL3588757, “Structure-based design, synthesis and biological testing of piperazine-linked bis-epipodophyllotoxin etoposide analogs” (Bioorg Med Chem, 2015).

Legend:
[1] = system: SW-620; experiment: Cytotoxicity against human SW620 cells assessed as cell growth at 50 uM by SRB assay; format: functional; conditions: read-out: Activity
[2] = system: MDA-MB-435; experiment: Cytotoxicity against human MDA-MB-435 cells by SRB assay; format: functional
Procedure, shortened: (§1)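 NCI-60 panel screen; 5-dose testing giving GI50 per cell line, plus a single 10 µM one-dose test. Method details not given beyond the NCI screen.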

[3] = system: RPMI-8226; experiment: Cytotoxicity against human RPMI8226 cells assessed as cell growth at 0.005 uM by SRB assay; format: functional; conditions: read-out: Activity
[4] = system: SN12C; experiment: Cytotoxicity against human SN12C cells assessed as cell growth at 0.5 uM by SRB assay; format: functional; conditions: read-out: Activity
[5] = system: U-251; experiment: Cytotoxicity against human U251 cells assessed as cell growth at 0.005 uM by SRB assay; format: functional; conditions: read-out: Activity
[6] = system: SNB-19; experiment: Cytotoxicity against human SNB19 cells assessed as cell growth at 0.5 uM by SRB assay; format: functional; conditions: read-out: Activity
[7] = system: MDA-MB-231; experiment: Cytotoxicity against human MDA-MB-231/ATCC cells by SRB assay; format: functional; procedure, shortened: as §1
[8] = system: MDA-MB-231; experiment: Cytotoxicity against human MDA-MB-231/ATCC cells assessed as cell growth at 0.5 uM by SRB assay; format: functional; conditions: read-out: Activity
[9] = system: RPMI-8226; experiment: Cytotoxicity against human RPMI8226 cells assessed as cell growth at 50 uM by SRB assay; format: functional; conditions: read-out: Activity
[10] = system: HOP-62; experiment: Cytotoxicity against human HOP62 cells assessed as cell growth at 0.5 uM by SRB assay; format: functional; conditions: read-out: Activity
Procedure, shortened: (§2)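 Measured in the NCI-60 human tumour cell line panel using five-dose testing. Growth was recorded at each dose for each cell line, and a GI50 was derived for each line.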

[11] = system: UACC-257; experiment: Cytotoxicity against human UACC257 cells by SRB assay; format: functional; procedure, shortened: as §1
[12] = system: SK-MEL-28; experiment: Cytotoxicity against human SK-MEL-28 cells assessed as cell growth at 0.005 uM by SRB assay; format: functional; conditions: read-out: Activity
[13] = system: SK-MEL-2; experiment: Cytotoxicity against human SK-MEL-2 cells assessed as cell growth at 50 uM by SRB assay; format: functional; conditions: read-out: Activity
[14] = system: COLO 205; experiment: Cytotoxicity against human COLO205 cells by SRB assay; format: functional
[15] = system: HOP-62; experiment: Cytotoxicity against human HOP62 cells assessed as cell growth at 0.05 uM by SRB assay; format: functional; conditions: read-out: Activity; procedure, shortened: as §2
[16] = system: MCF7; experiment: Cytotoxicity against human MCF7 cells assessed as cell growth at 50 uM by SRB assay; format: functional; conditions: read-out: Activity
[17] = system: SR; experiment: Cytotoxicity against human SR cells assessed as cell growth at 50 uM by SRB assay; format: functional; conditions: read-out: Activity
[18] = system: SK-OV-3; experiment: Cytotoxicity against human SKOV3 cells assessed as cell growth at 0.5 uM by SRB assay; format: functional; conditions: read-out: Activity
[19] = system: HL-60(TB); experiment: Cytotoxicity against human HL-60(TB) cells assessed as cell growth at 50 uM by SRB assay; format: functional; conditions: read-out: Activity; procedure, shortened: as §2
[20] = system: OVCAR-3; experiment: Cytotoxicity against human OVCAR3 cells assessed as cell growth at 5 uM by SRB assay; format: functional; conditions: read-out: Activity
[21] = system: HCT-116; experiment: Cytotoxicity against human HCT116 cells assessed as cell growth at 0.5 uM by SRB assay; format: functional; conditions: read-out: Activity; procedure, shortened: as §2
[22] = system: SNB-19; experiment: Cytotoxicity against human SNB19 cells assessed as cell growth at 0.05 uM by SRB assay; format: functional; conditions: read-out: Activity
[23] = system: NCI-H23; experiment: Cytotoxicity against human NCI-H23 cells assessed as cell growth at 0.005 uM by SRB assay; format: functional; conditions: read-out: Activity
[24] = system: CAKI-1; experiment: Cytotoxicity against human Caki1 cells assessed as cell growth at 0.05 uM by SRB assay; format: functional; conditions: read-out: Activity
[25] = system: NCI-H23; experiment: Cytotoxicity against human NCI-H23 cells by SRB assay; format: functional; procedure, shortened: as §1
[26] = system: CCRF-CEM; experiment: Cytotoxicity against human CCRF-CEM cells assessed as cell growth at 0.005 uM by SRB assay; format: functional; conditions: read-out: Activity
[27] = system: SF-268; experiment: Cytotoxicity against human SF268 cells assessed as cell growth at 0.05 uM by SRB assay; format: functional; conditions: read-out: Activity
[28] = system: SNB-75; experiment: Cytotoxicity against human SNB75 cells assessed as cell growth at 50 uM by SRB assay; format: functional; conditions: read-out: Activity
[29] = system: HOP-62; experiment: Cytotoxicity against human HOP62 cells assessed as cell growth at 50 uM by SRB assay; format: functional; conditions: read-out: Activity; procedure, shortened: as §2
[30] = system: SF-539; experiment: Cytotoxicity against human SF539 cells assessed as cell growth at 5 uM by SRB assay; format: functional; conditions: read-out: Activity
[31] = Cytotoxicity against human NCI-ADR-RES cells assessed as cell growth at 0.005 uM by SRB assay; format: functional; conditions: read-out: Activity
[32] = Cytotoxicity against etoposide-resistant human K/VP.5 cells assessed as cell growth inhibition after 72 hrs by MTS assay; format: functional, cell-based; conditions: K/VP.5, 72 h
Procedure, shortened: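 K/VP.5 cells are a K562-derived subline, 26-fold etoposide-resistant, with decreased topoisomerase IIα mRNA and protein. Cells were grown in suspension in αMEM with 10% fetal calf serum. Drugs were given from DMSO stocks, with final DMSO typically 0.4% or less. Read-out was MTS absorbance after 72 h. Typically nine concentrations were run in duplicate on two days. IC50 came from a four-parameter logistic fit.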

[33] = system: ACHN; experiment: Cytotoxicity against human ACHN cells by SRB assay; format: functional
[34] = system: SF-539; experiment: Cytotoxicity against human SF539 cells assessed as cell growth at 0.05 uM by SRB assay; format: functional; conditions: read-out: Activity
[35] = system: A498; experiment: Cytotoxicity against human A498 cells assessed as cell growth at 0.05 uM by SRB assay; format: functional; conditions: read-out: Activity
[36] = system: HL-60(TB); experiment: Cytotoxicity against human HL-60(TB) cells assessed as cell growth at 0.05 uM by SRB assay; format: functional; conditions: read-out: Activity; procedure, shortened: as §2
[37] = system: UO-31; experiment: Cytotoxicity against human UO31 cells by SRB assay; format: functional; procedure, shortened: as §1
[38] = system: DU-145; experiment: Cytotoxicity against human DU145 cells assessed as cell growth at 0.005 uM by SRB assay; format: functional; conditions: read-out: Activity
[39] = system: RXF 393; experiment: Cytotoxicity against human RXF393 cells assessed as cell growth at 50 uM by SRB assay; format: functional; conditions: read-out: Activity
[40] = read-out: LC50 (the source's name)
[41] = read-out: pLC50 (the source's name) (converted)

COc1cc([C@@H]2c3cc4c(cc3[C@@H](NC(=O)CN3CCN(CCCCCCCCCCN5CCN(CC(=O)N[C@@H]6c7cc8c(cc7[C@@H](c7cc(OC)c(O)c(OC)c7)[C@H]7C(=O)OC[C@@H]76)OCO8)CC5)CC3)[C@H]3COC(=O)[C@H]23)OCO4)cc(OC)c1O
growth at 50 µM [1]: -89%
GI50 ([2]; read-out: GI50): 0.295 µM
TGI ([2]; read-out: TGI): 1.23 µM
GI50 ([2]; read-out: pGI50 (converted)): 0.295 µM
TGI ([2]; read-out: pTGI (converted)): 1.23 µM
growth at 0.005 µM [3]: 89%
growth at 0.5 µM [4]: 27%
growth at 0.005 µM [5]: 85%
growth at 0.5 µM [6]: 42%
GI50 ([7]; read-out: GI50): 0.958 µM
CC50 [7, 40]: 18.3 µM
TGI ([7]; read-out: TGI): 2.28 µM
GI50 ([7]; read-out: pGI50 (converted)): 0.955 µM
CC50 [7, 41]: 18.2 µM
TGI ([7]; read-out: pTGI (converted)): 2.29 µM
growth at 0.5 µM [8]: 87%
growth at 50 µM [9]: -13%
growth at 0.5 µM [10]: 23%
GI50 ([11]; read-out: GI50): 0.679 µM
CC50 [11, 40]: 2.63 µM
TGI ([11]; read-out: TGI): 1.34 µM
GI50 ([11]; read-out: pGI50 (converted)): 0.676 µM
CC50 [11, 41]: 2.63 µM
TGI ([11]; read-out: pTGI (converted)): 1.35 µM
growth at 0.005 µM [12]: 96%
growth at 50 µM [13]: -59%
GI50 ([14]; read-out: GI50): 0.906 µM
CC50 [14, 40]: > 50 µM
TGI ([14]; read-out: TGI): 3.52 µM
GI50 ([14]; read-out: pGI50 (converted)): 0.912 µM
CC50 [14, 41]: > 50.1 µM
TGI ([14]; read-out: pTGI (converted)): 3.55 µM
growth at 0.05 µM [15]: 48%
growth at 50 µM [16]: -60%
growth at 50 µM [17]: -12%
growth at 0.5 µM [18]: 52%
growth at 50 µM [19]: -46%
growth at 5 µM [20]: 40%
growth at 0.5 µM [21]: 78%
growth at 0.05 µM [22]: 93%
growth at 0.005 µM [23]: 95%
growth at 0.05 µM [24]: 89%
GI50 ([25]; read-out: GI50): 0.181 µM
CC50 [25, 40]: 9.3 µM
TGI ([25]; read-out: TGI): 1.32 µM
GI50 ([25]; read-out: pGI50 (converted)): 0.182 µM
CC50 [25, 41]: 9.33 µM
TGI ([25]; read-out: pTGI (converted)): 1.32 µM
growth at 0.005 µM [26]: 97%
growth at 0.05 µM [27]: 77%
growth at 50 µM [28]: -26%
growth at 50 µM [29]: -20%
growth at 5 µM [30]: -88%
growth at 0.005 µM [31]: 97%
IC50 [32]: 0.114 µM
GI50 ([33]; read-out: GI50): 0.32 µM
CC50 [33, 40]: 2.95 µM
TGI ([33]; read-out: TGI): 1.11 µM
GI50 ([33]; read-out: pGI50 (converted)): 0.324 µM
CC50 [33, 41]: 2.95 µM
TGI ([33]; read-out: pTGI (converted)): 1.12 µM
growth at 0.05 µM [34]: 74%
growth at 0.05 µM [35]: 72%
growth at 0.05 µM [36]: 69%
GI50 ([37]; read-out: GI50): 0.986 µM
CC50 [37, 40]: 13.5 µM
TGI ([37]; read-out: TGI): 3.61 µM
GI50 ([37]; read-out: pGI50 (converted)): 0.977 µM
CC50 [37, 41]: 13.5 µM
TGI ([37]; read-out: pTGI (converted)): 3.63 µM
growth at 0.005 µM [38]: 99%
growth at 50 µM [39]: -47%
